Laboratory results as given in ChEMBL document CHEMBL4130545, “Lupane-Type Triterpenes of Phoradendron vernicosum” (J Nat Prod, 2017).
pIC50: −log10 of the molar value.

How the values were obtained:
[1] = Selectivity index, ratio of cytotoxic CC50 for HEK293 cells to cytotoxic CC50 for human HeLa cells; type: toxicity; conditions: HEK293 cells versus HeLa cells, read-out: Selectivity Index
Method in brief: (§1)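 Selectivity index for harmfulness to normal cells: the normal-cell (Vero or HEK293) CC50 or IC50 over the cancer-cell value from the same assay type. Each value is from sulforhodamine B growth-reduction tests done in triplicate in D-MEM/10% FBS at 37 °C, 5% CO2.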

[2] = Selectivity index, ratio of antiproliferative IC50 for African green monkey Vero cells to antiproliferative IC50 for human KB cells; type: toxicity; conditions: Vero cells versus KB cells, read-out: Ratio IC50; method in brief: as §1
[3] = Selectivity index, ratio of cytotoxic CC50 for African green monkey Vero cells to cytotoxic CC50 for human Hep2 cells; type: toxicity; conditions: Vero cells versus Hep2 cells, read-out: Selectivity Index
[4] = Cytotoxic activity in HEK293 cells by sulforhodamine B assay; type: cell-based; conditions: human
Method in brief: (§2)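 Cells grown in D-MEM with 10% (v/v) FBS, 100 U/mL penicillin G and 100 μg/mL streptomycin, at 37 °C under 5% CO2 and 95% humidity. Cytotoxic and antiproliferative effects were measured by the sulforhodamine B method of Skehan et al. CC50 (cytotoxic) or IC50 (antiproliferative) is the concentration giving 50% growth reduction. Docetaxel was the positive control. Triplicate tests.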

SiHa [5] = assay: Cytotoxic activity in human SiHa cells by sulforhodamine B assay; type: functional
Method in brief: (§3)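 Cell lines grown in D-MEM with 10% (v/v) FBS, 100 U/mL penicillin G and 100 μg/mL streptomycin at 37 °C, 5% CO2, 95% humidity. Cytotoxicity was measured by the Skehan method. CC50 was taken as the concentration that reduces cell growth by 50%. Docetaxel served as positive control, and each test was run in triplicate.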

HEp-2 [6] = assay: Antiproliferative activity in human Hep2 cells by sulforhodamine B assay; type: functional, cell-based; method in brief: as §2
[7] = Selectivity index, ratio of cytotoxic CC50 for African green monkey Vero cells to cytotoxic CC50 for human KB cells; type: toxicity; conditions: Vero cells versus KB cells, read-out: Selectivity Index; method in brief: as §1
DU-145 [8] = assay: Cytotoxic activity in human DU145 cells by sulforhodamine B assay; type: functional; method in brief: as §3
HeLa [9] = assay: Cytotoxic activity in human HeLa cells by sulforhodamine B assay; type: functional; method in brief: as §3
[10] = Selectivity index, ratio of cytotoxic CC50 for African green monkey Vero cells to cytotoxic CC50 for human SiHa cells; type: toxicity; conditions: Vero cells versus SiHa cells, read-out: Selectivity Index; method in brief: as §1
[11] = Selectivity index, ratio of cytotoxic CC50 for African green monkey Vero cells to cytotoxic CC50 for human HeLa cells; type: toxicity; conditions: Vero cells versus HeLa cells, read-out: Selectivity Index; method in brief: as §1
[12] = Selectivity index, ratio of antiproliferative IC50 for HEK293 cells to antiproliferative IC50 for human HeLa cells; type: toxicity; conditions: HEK293 cells versus HeLa cells, read-out: Ratio IC50; method in brief: as §1
Vero = assay: Antiproliferative activity in African green monkey Vero cells by sulforhodamine B assay; type: cell-based; conditions: Chlorocebus sabaeus; method in brief: as §2
HeLa [13] = assay: Antiproliferative activity in human HeLa cells by sulforhodamine B assay; type: functional, cell-based; method in brief: as §2
SiHa [14] = assay: Antiproliferative activity in human SiHa cells by sulforhodamine B assay; type: functional, cell-based; method in brief: as §2
[15] = Selectivity index, ratio of cytotoxic CC50 for HEK293 cells to cytotoxic CC50 for human Hep2 cells; type: toxicity; conditions: HEK293 cells versus Hep2 cells, read-out: Selectivity Index; method in brief: as §1
[16] = Selectivity index, ratio of antiproliferative IC50 for HEK293 cells to antiproliferative IC50 for human SiHa cells; type: toxicity; conditions: HEK293 cells versus SiHa cells, read-out: Ratio IC50; method in brief: as §1
KB [17] = assay: Antiproliferative activity in human KB cells by sulforhodamine B assay; type: functional, cell-based; method in brief: as §2
[18] = Selectivity index, ratio of antiproliferative IC50 for African green monkey Vero cells to antiproliferative IC50 for human HeLa cells; type: toxicity; conditions: Vero cells versus HeLa cells, read-out: Ratio IC50; method in brief: as §1
DU-145 [19] = assay: Antiproliferative activity in human DU145 cells by sulforhodamine B assay; type: functional, cell-based; method in brief: as §2
[20] = Cytotoxic activity in African green monkey Vero cells by sulforhodamine B assay; type: cell-based; conditions: chlorocebus sabaeus; method in brief: as §2
[21] = Selectivity index, ratio of cytotoxic CC50 for African green monkey Vero cells to cytotoxic CC50 for human MCF7 cells; type: toxicity; conditions: Vero cells versus MCF7 cells, read-out: Selectivity Index; method in brief: as §1
[22] = Selectivity index, ratio of antiproliferative IC50 for HEK293 cells to antiproliferative IC50 for human KB cells; type: toxicity; conditions: HEK293 cells versus KB cells, read-out: Ratio IC50; method in brief: as §1
[23] = Selectivity index, ratio of antiproliferative IC50 for African green monkey Vero cells to antiproliferative IC50 for human MCF7 cells; type: toxicity; conditions: Vero cells versus MCF7 cells, read-out: Ratio IC50; method in brief: as §1
MDA-MB-231 [24] = assay: Cytotoxic activity in human MDA-MB-231 cells by sulforhodamine B assay; type: functional; method in brief: as §3
[25] = Selectivity index, ratio of cytotoxic CC50 for HEK293 cells to cytotoxic CC50 for human KB cells; type: toxicity; conditions: HEK293 cells versus KB cells, read-out: Selectivity Index; method in brief: as §1
MDA-MB-231 [26] = assay: Antiproliferative activity in human MDA-MB-231 cells by sulforhodamine B assay; type: functional, cell-based; method in brief: as §2
[27] = Selectivity index, ratio of cytotoxic CC50 for African green monkey Vero cells to cytotoxic CC50 for human MDA-MB-231 cells; type: toxicity; conditions: Vero cells versus MDA-MB-231 cells, read-out: Selectivity Index; method in brief: as §1
MCF7 [28] = assay: Cytotoxic activity in human MCF7 cells by sulforhodamine B assay; type: functional; method in brief: as §3
[29] = Selectivity index, ratio of cytotoxic CC50 for HEK293 cells to cytotoxic CC50 for human MCF7 cells; type: toxicity; conditions: HEK293 cells versus MCF7 cells, read-out: Selectivity Index; method in brief: as §1
HEK293 = assay: Antiproliferative activity in HEK293 cells by sulforhodamine B assay; type: cell-based; conditions: Homo sapiens; method in brief: as §2
MCF7 [30] = assay: Antiproliferative activity in human MCF7 cells by sulforhodamine B assay; type: functional, cell-based; method in brief: as §2
KB [31] = assay: Cytotoxic activity in human KB cells by sulforhodamine B assay; type: functional; method in brief: as §3
HEp-2 [32] = assay: Cytotoxic activity in human Hep2 cells by sulforhodamine B assay; type: functional; method in brief: as §3
[33] = Selectivity index, ratio of antiproliferative IC50 for African green monkey Vero cells to antiproliferative IC50 for human SiHa cells; type: toxicity; conditions: Vero cells versus SiHa cells, read-out: Ratio IC50; method in brief: as §1
[34] = Selectivity index, ratio of cytotoxic CC50 for HEK293 cells to cytotoxic CC50 for human SiHa cells; type: toxicity; conditions: HEK293 cells versus SiHa cells, read-out: Selectivity Index; method in brief: as §1
[35] = Selectivity index, ratio of antiproliferative IC50 for HEK293 cells to antiproliferative IC50 for human MCF7 cells; type: toxicity; conditions: HEK293 cells versus MCF7 cells, read-out: Ratio IC50; method in brief: as §1
[36] = Selectivity index, ratio of cytotoxic CC50 for HEK293 cells to cytotoxic CC50 for human MDA-MB-231 cells; type: toxicity; conditions: HEK293 cells versus MDA-MB-231 cells, read-out: Selectivity Index; method in brief: as §1
[37] = Selectivity index, ratio of antiproliferative IC50 for HEK293 cells to antiproliferative IC50 for human Hep2 cells; type: toxicity; conditions: HEK293 cells versus Hep2 cells, read-out: Ratio IC50
[38] = Selectivity index, ratio of cytotoxic CC50 for African green monkey Vero cells to cytotoxic CC50 for human DU145 cells; type: toxicity; conditions: Vero cells versus DU145 cells, read-out: Selectivity Index; method in brief: as §1
[39] = Selectivity index, ratio of cytotoxic CC50 for HEK293 cells to cytotoxic CC50 for human DU145 cells; type: toxicity; conditions: HEK293 cells versus DU145 cells, read-out: Selectivity Index
[40] = Selectivity index, ratio of antiproliferative IC50 for HEK293 cells to antiproliferative IC50 for human MDA-MB-231 cells; type: toxicity; conditions: HEK293 cells versus MDA-MB-231 cells, read-out: Ratio IC50
[41] = Selectivity index, ratio of antiproliferative IC50 for HEK293 cells to antiproliferative IC50 for human DU145 cells; type: toxicity; conditions: HEK293 cells versus DU145 cells, read-out: Ratio IC50
[42] = Selectivity index, ratio of antiproliferative IC50 for African green monkey Vero cells to antiproliferative IC50 for human DU145 cells; type: toxicity; conditions: Vero cells versus DU145 cells, read-out: Ratio IC50
[43] = Selectivity index, ratio of antiproliferative IC50 for African green monkey Vero cells to antiproliferative IC50 for human MDA-MB-231 cells; type: toxicity; conditions: Vero cells versus MDA-MB-231 cells, read-out: Ratio IC50
[44] = Selectivity index, ratio of antiproliferative IC50 for African green monkey Vero cells to antiproliferative IC50 for human Hep2 cells; type: toxicity; conditions: Vero cells versus Hep2 cells, read-out: Ratio IC50; method in brief: as §1

C=C(C)[C@@H]1CC[C@]2(C(=O)O)CC[C@]3(C)[C@H](CC[C@@H]4[C@@]5(C)CC[C@H](O)C(C)(C)[C@@H]5CC[C@]43C)[C@@H]12 [BETULINIC ACID]
selectivity ratio [1]: 2.5
selectivity ratio [2]: 2.6
selectivity ratio [3]: 1.3
CC50 [4]: 80000 nM
CC50 (SiHa [5]): 28900 nM
pIC50 (HEp-2 [6]): < 3.30
selectivity ratio [7]: 2.4
CC50 (DU-145 [8]): > 500000 nM
CC50 (HeLa [9]): 32600 nM
selectivity ratio [10]: 13
selectivity ratio [11]: 1.6
selectivity ratio [12]: 7
pIC50 (Vero): 4.14
pIC50 (HeLa [13]): 4.32
pIC50 (SiHa [14]): 4.15
selectivity ratio [15]: 1.6
selectivity ratio [16]: 4.8
pIC50 (KB [17]): 4.55
selectivity ratio [18]: 1.5
pIC50 (DU-145 [19]): < 3.30
CC50 [20]: 38100 nM
selectivity ratio [21]: 0.7
selectivity ratio [22]: 12
selectivity ratio [23]: 1.3
CC50 (MDA-MB-231 [24]): 94300 nM
selectivity ratio [25]: 5.1
pIC50 (MDA-MB-231 [26]): < 3.30
selectivity ratio [27]: 0.4
CC50 (MCF7 [28]): 49600 nM
selectivity ratio [29]: 1.6
pIC50 (HEK293): 3.47
pIC50 (MCF7 [30]): 4.25
CC50 (KB [31]): 15600 nM
CC50 (HEp-2 [32]): 48200 nM
selectivity ratio [33]: 1
selectivity ratio [34]: 2.8
selectivity ratio [35]: 6
selectivity ratio [36]: 0.8

CC(=O)O[C@@]12CO[C@@H]1C[C@H](O)[C@@]1(C)C(=O)[C@H](O)C3=C(C)[C@@H](OC(=O)[C@H](O)[C@@H](NC(=O)OC(C)(C)C)c4ccccc4)C[C@@](O)([C@@H](OC(=O)c4ccccc4)[C@H]21)C3(C)C [DOCETAXEL ANHYDROUS]
selectivity ratio [1]: 17.7
selectivity ratio [2]: 2.6
selectivity ratio [3]: 21.6
CC50 [4]: 1600 nM
selectivity ratio [37]: 1.8
CC50 (SiHa [5]): 220 nM
pIC50 (HEp-2 [6]): 7.22
selectivity ratio [7]: 7.2
selectivity ratio [38]: 1.6
CC50 (DU-145 [8]): 810 nM
CC50 (HeLa [9]): 90 nM
selectivity ratio [10]: 5.9
selectivity ratio [11]: 14.4
selectivity ratio [12]: 1.6
pIC50 (Vero): 6.89
pIC50 (HeLa [13]): 7.15
pIC50 (SiHa [14]): 7.05
selectivity ratio [15]: 26.6
selectivity ratio [16]: 1.2
pIC50 (KB [17]): 7.30
selectivity ratio [18]: 1.9
selectivity ratio [39]: 2
pIC50 (DU-145 [19]): 8.00
selectivity ratio [40]: 1.6
CC50 [20]: 1300 nM
selectivity ratio [21]: 130
selectivity ratio [22]: 2.2
selectivity ratio [23]: 13
selectivity ratio [41]: 11
selectivity ratio [42]: 13
CC50 (MDA-MB-231 [24]): 190 nM
selectivity ratio [25]: 8.8
pIC50 (MDA-MB-231 [26]): 7.15
selectivity ratio [27]: 6.8
CC50 (MCF7 [28]): 10 nM
selectivity ratio [43]: 1.9
selectivity ratio [29]: 160
pIC50 (HEK293): 6.96
pIC50 (MCF7 [30]): 8.00
CC50 (KB [31]): 180 nM
CC50 (HEp-2 [32]): 60 nM
selectivity ratio [44]: 2.2
selectivity ratio [33]: 1.4
selectivity ratio [34]: 7.3
selectivity ratio [35]: 11
selectivity ratio [36]: 8.4
